Test system: U2OS
Assay: Multiplex assay against U2OS
Type: toxicity, cell-based
Details: human
Method in brief: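 Cells stained live at seeding with Hoechst33342, BioTracker Green Microtubule Cytoskeleton Dye, MitoTracker Red and Annexin V Alexa Fluor 680 were imaged on a CQ1 microscope at 37°C and 5% CO2 after compound addition. Their classification by CellPathfinder machine-learning gating ran from Hoechst high-intensity objects versus normal cells, to healthy, pyknosed or fragmented nuclei among normal cells, to mitotic or apoptotic among pyknosed cells. Tubulin, mitochondrial-mass and membrane-permeability phenotypes are per cents of healthy-nucleus cells.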

[1] = 12 h, 1 µM, compound concentration 1 uM, replicate 1
[2] = 12 h, 1 µM, compound concentration 1 uM, replicate 2
[3] = 12 h, 10 µM, compound concentration 10 uM, replicate 1
[4] = 12 h, 10 µM, compound concentration 10 uM, replicate 2
[5] = 24 h, 1 µM, compound concentration 1 uM, replicate 1
[6] = 24 h, 1 µM, compound concentration 1 uM, replicate 2
[7] = 24 h, 10 µM, compound concentration 10 uM, replicate 1
[8] = 24 h, 10 µM, compound concentration 10 uM, replicate 2
[9] = 48 h, 1 µM, compound concentration 1 uM, replicate 1
[10] = 48 h, 1 µM, compound concentration 1 uM, replicate 2
[11] = 48 h, 10 µM, compound concentration 10 uM, replicate 1
[12] = 48 h, 10 µM, compound concentration 10 uM, replicate 2

Cc1cccc(NC(=O)CN2CCC(c3ccccn3)CC2)c1.Cl.Cl
Population Apoptotic (%) [1]: 90% | Population Fragmented Nuclei (%) [1]: 27% | Population Healthy Nuclei (%) [1]: 67% | Population Hoechst High Intensity Objects (%) [1]: 1% | Population Membrane Permeable-Phenotype (%) [1]: 5% | Population Mitochondria Different-Phenotype (%) [1]: 2% | Population Mitotic Cells (%) [1]: 9% | Population Normal (%) [1]: 98% | Population Pyknosed Nuclei (%) [1]: 5% | Population Tubulin-Different-Phenotype (%) [1]: 3% | Total Cell Count [1]: 208 | Population Apoptotic (%) [2]: 57% | Population Fragmented Nuclei (%) [2]: 17% | Population Healthy Nuclei (%) [2]: 76% | Population Hoechst High Intensity Objects (%) [2]: 0% | Population Membrane Permeable-Phenotype (%) [2]: 4% | Population Mitotic Cells (%) [2]: 42% | Population Normal (%) [2]: 99% | Population Pyknosed Nuclei (%) [2]: 6% | Total Cell Count [2]: 111 | Population Apoptotic (%) [3]: 72% | Population Fragmented Nuclei (%) [3]: 34% | Population Healthy Nuclei (%) [3]: 55% | Population Hoechst High Intensity Objects (%) [3]: 2% | Population Membrane Permeable-Phenotype (%) [3]: 8% | Population Mitochondria Different-Phenotype (%) [3]: 6% | Population Mitotic Cells (%) [3]: 27% | Population Normal (%) [3]: 97% | Population Pyknosed Nuclei (%) [3]: 10% | Population Tubulin-Different-Phenotype (%) [3]: 3% | Total Cell Count [3]: 216 | Population Apoptotic (%) [4]: 66% | Population Fragmented Nuclei (%) [4]: 21% | Population Healthy Nuclei (%) [4]: 70% | Population Hoechst High Intensity Objects (%) [4]: 1% | Population Membrane Permeable-Phenotype (%) [4]: 12% | Population Mitochondria Different-Phenotype (%) [4]: 7% | Population Mitotic Cells (%) [4]: 33% | Population Normal (%) [4]: 98% | Population Pyknosed Nuclei (%) [4]: 8% | Population Tubulin-Different-Phenotype (%) [4]: 9% | Total Cell Count [4]: 111 | Population Apoptotic (%) [5]: 76% | Population Fragmented Nuclei (%) [5]: 22% | Population Healthy Nuclei (%) [5]: 70% | Population Hoechst High Intensity Objects (%) [5]: 3% | Population Membrane Permeable-Phenotype (%) [5]: 5% | Population Mitochondria Different-Phenotype (%) [5]: 3% | Population Mitotic Cells (%) [5]: 23% | Population Normal (%) [5]: 96% | Population Pyknosed Nuclei (%) [5]: 7% | Population Tubulin-Different-Phenotype (%) [5]: 3% | Total Cell Count [5]: 249 | Population Apoptotic (%) [6]: 73% | Population Fragmented Nuclei (%) [6]: 21% | Population Healthy Nuclei (%) [6]: 67% | Population Hoechst High Intensity Objects (%) [6]: 0% | Population Membrane Permeable-Phenotype (%) [6]: 7% | Population Mitochondria Different-Phenotype (%) [6]: 4% | Population Mitotic Cells (%) [6]: 26% | Population Normal (%) [6]: 99% | Population Pyknosed Nuclei (%) [6]: 11% | Population Tubulin-Different-Phenotype (%) [6]: 5% | Total Cell Count [6]: 135 | Population Apoptotic (%) [7]: 85% | Population Fragmented Nuclei (%) [7]: 32% | Population Healthy Nuclei (%) [7]: 55% | Population Hoechst High Intensity Objects (%) [7]: 3% | Population Membrane Permeable-Phenotype (%) [7]: 6% | Population Mitochondria Different-Phenotype (%) [7]: 3% | Population Mitotic Cells (%) [7]: 14% | Population Normal (%) [7]: 96% | Population Pyknosed Nuclei (%) [7]: 11% | Population Tubulin-Different-Phenotype (%) [7]: 2% | Total Cell Count [7]: 243 | Population Apoptotic (%) [8]: 75% | Population Fragmented Nuclei (%) [8]: 20% | Population Healthy Nuclei (%) [8]: 73% | Population Hoechst High Intensity Objects (%) [8]: 2% | Population Membrane Permeable-Phenotype (%) [8]: 17% | Population Mitochondria Different-Phenotype (%) [8]: 5% | Population Mitotic Cells (%) [8]: 25% | Population Normal (%) [8]: 97% | Population Pyknosed Nuclei (%) [8]: 6% | Population Tubulin-Different-Phenotype (%) [8]: 10% | Total Cell Count [8]: 131 | Population Apoptotic (%) [9]: 82% | Population Fragmented Nuclei (%) [9]: 18% | Population Healthy Nuclei (%) [9]: 72% | Population Hoechst High Intensity Objects (%) [9]: 2% | Population Membrane Permeable-Phenotype (%) [9]: 6% | Population Mitochondria Different-Phenotype (%) [9]: 3% | Population Mitotic Cells (%) [9]: 17% | Population Normal (%) [9]: 97% | Population Pyknosed Nuclei (%) [9]: 8% | Population Tubulin-Different-Phenotype (%) [9]: 3% | Total Cell Count [9]: 341 | Population Apoptotic (%) [10]: 94% | Population Fragmented Nuclei (%) [10]: 17% | Population Hoechst High Intensity Objects (%) [10]: 3% | Population Membrane Permeable-Phenotype (%) [10]: 2% | Population Mitotic Cells (%) [10]: 5% | Population Normal (%) [10]: 96% | Population Pyknosed Nuclei (%) [10]: 10% | Population Tubulin-Different-Phenotype (%) [10]: 2% | Total Cell Count [10]: 182 | Population Apoptotic (%) [11]: 96% | Population Fragmented Nuclei (%) [11]: 29% | Population Healthy Nuclei (%) [11]: 60% | Population Hoechst High Intensity Objects (%) [11]: 3% | Population Membrane Permeable-Phenotype (%) [11]: 6% | Population Mitochondria Different-Phenotype (%) [11]: 6% | Population Mitotic Cells (%) [11]: 3% | Population Normal (%) [11]: 96% | Population Pyknosed Nuclei (%) [11]: 9% | Population Tubulin-Different-Phenotype (%) [11]: 3% | Total Cell Count [11]: 303 | Population Apoptotic (%) [12]: 83% | Population Fragmented Nuclei (%) [12]: 19% | Population Healthy Nuclei (%) [12]: 74% | Population Membrane Permeable-Phenotype (%) [12]: 10% | Population Mitochondria Different-Phenotype (%) [12]: 4% | Population Mitotic Cells (%) [12]: 16% | Population Pyknosed Nuclei (%) [12]: 6% | Population Tubulin-Different-Phenotype (%) [12]: 4% | Total Cell Count [12]: 198

— ChEMBL document CHEMBL5058577, “EUbOPEN Chemogenomics Library 2 (Multiplex)” (2022)
